For 167 variants, yeast fitness results are on record in the RNAGym collection of RNA variant scans (doi:10.1126/science.aae0568).

Variants at the floor of the assay were thinned out.

B1: tRNA (parent)
chain: GUUCCGUUGGCGUAAUGGUAACGCGUCUCCCUCCUAAGGAGAAGACUGCGGGUUCGAGUCCCGUACGGAACG

The series covers variants of B1. Kind of series: yeast fitness relative to wild type (ratio to wild type); higher = fitter; tRNA-Arg(CCU), competitive growth, 37 C, YPD. Summed up: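 Variants of the tRNA-Arg(CCU) gene were chemically synthesised with a 3% per-site mutation rate across 69 sites and placed at the native genomic locus in Saccharomyces cerevisiae. Six parallel replicates of the pooled strains were competed in YPD at 37°C for 24 hours, and gene amplicons from the start and end populations were read by 100-nucleotide paired-end sequencing. Darwinian fitness relative to wild type was derived from changes in genotype frequencies. Genotypes required ≥ 100 starting reads, and estimates < 0.5 were set to 0.5.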
In the case of U3A A21G C33G C34G, the yeast fitness was no more than 0.5.

Regarding C24U A36G, the yeast fitness worked out at 0.88.

As for U13C G38C A40U C49A C66A, the yeast fitness is no more than 0.5.

In the case of C24U A37U G63C, the yeast fitness was no more than 0.5.

Regarding A36U A45C C49U, the yeast fitness is no more than 0.5.

Turning to U64A A70G, the yeast fitness amounted to 0.711.

Consider C11U A42C U47C, for which the yeast fitness is 0.764.

Take C22U G48A U54C: the yeast fitness is 0.601.

Regarding C55A G56C G67C, the yeast fitness was 0.574.

Take G10A C60G A70U: the yeast fitness is no more than 0.5.

Turning to A20G G56U, the yeast fitness was determined as 0.804.

Regarding C4U C33A G68A, the yeast fitness was no more than 0.5.

For U13A U16A C61U G63C, the yeast fitness was no more than 0.5.

Consider A42U C55A A65C, for which the yeast fitness came to 0.538.

With U3A U8A C31G A40C C66U, the yeast fitness is no more than 0.5.

Regarding G10C A14U U19A C22U U59G A65C, the yeast fitness was no more than 0.5.

Regarding C4G C27A C46U G67C, the yeast fitness was no more than 0.5.

For the variant G6A U19C C24U, the yeast fitness is 0.744.

Turning to G6C A14G C46G C62U C66U, the yeast fitness is no more than 0.5.

As to C30A A70U, the yeast fitness was found to be 1.02.

For the variant G12C A45U G58C A65U A70U, the yeast fitness was no more than 0.5.

In the case of C30U C31G A36C U54A, the yeast fitness was determined as 0.674.

With C22G C29G C33U A42G, the yeast fitness was no more than 0.5.

For A21G C29U C31U, the yeast fitness was no more than 0.5.

As for C4U U26A A37G, the yeast fitness was no more than 0.5.

For the variant A20C A36U A65U, the yeast fitness is no more than 0.5.

For G6A C22U C29G, the yeast fitness was no more than 0.5.

On to C5A U32A A36C, for which the yeast fitness is no more than 0.5.

As for C11U A20U G39C U54G, the yeast fitness is no more than 0.5.

Regarding A20G A40C A42U A43C G48A C61A A69U, the yeast fitness is no more than 0.5.

On to G25A C61U A69C, for which the yeast fitness came to 0.637.

As for C11U A15G, the yeast fitness was 1.01.

U2G C33U A42C: the yeast fitness is 0.681.

For the variant G63C G68C, the yeast fitness was 0.761.

Turning to G6A U19G A43U A65G G68A, the yeast fitness is no more than 0.5.

Turning to U7G C46A C61G A69G, the yeast fitness was no more than 0.5.

Regarding C4U A15G U16C, the yeast fitness was found to be 0.728.

Regarding C5A C46A A69U, the yeast fitness came out at 0.738.

Consider C30G A65C, for which the yeast fitness turned out to be 0.68.

C11A U19A G52A: the yeast fitness was no more than 0.5.

C24A A45G: the yeast fitness is 0.626.

Turning to G17C C66A, the yeast fitness worked out at 0.575.

As for G9A U19C G23C U59A G68C, the yeast fitness is no more than 0.5.

As to G44A G67C, the yeast fitness was 0.71.

Take U13C U26A C27U: the yeast fitness was 0.593.

As for C22G A42U G50U, the yeast fitness was 0.523.

G6A A14G: the yeast fitness is 0.844.

Consider A14G G23A G38C C46U, for which the yeast fitness was 0.621.

On to C11U C22G A70U, for which the yeast fitness was determined as 0.722.

Consider G12C A37G U54A A65C, for which the yeast fitness is no more than 0.5.

Regarding U28G C30G C49U U64C, the yeast fitness was no more than 0.5.

As to G25A G41A C46G G50A C62A, the yeast fitness is no more than 0.5.

In the case of A14C G25C U32A A43C G63A A69C, the yeast fitness is no more than 0.5.

Turning to A42C A69C, the yeast fitness worked out at 0.939.

For G12A G17A U26A A40U, the yeast fitness is no more than 0.5.

Turning to C24U C60G A65U, the yeast fitness is no more than 0.5.

Take A20U A40C: the yeast fitness was determined as 0.712.

Turning to C22U C29A C34A G41C A45C U47A C55A, the yeast fitness was no more than 0.5.

For C5A U7A, the yeast fitness turned out to be 0.636.

Turning to U3A A21U G23C A43C, the yeast fitness was no more than 0.5.

As for A14C G17U C22U C34U, the yeast fitness is no more than 0.5.

Consider G6A G17C A37C, for which the yeast fitness is 0.634.

As for G17A G41U A57C, the yeast fitness was no more than 0.5.

For G39A C46A, the yeast fitness stood at 1.01.

In the case of U3C C31G, the yeast fitness was 0.86.

For U13C C29G A36U G41C A45C C49U U54C C61U, the yeast fitness was no more than 0.5.

As for C5U U47C U54C C55G, the yeast fitness is no more than 0.5.

As for C5G A36G G68C, the yeast fitness worked out at 0.596.

Consider C5A A15G C33A C61U, for which the yeast fitness is 0.531.

Take G6C C46G C62U G63A C66U: the yeast fitness was no more than 0.5.

C5U G12A A40U A45G C60A: the yeast fitness is no more than 0.5.

With G44C A57C, the yeast fitness worked out at 0.568.

Turning to C4A G6A, the yeast fitness was found to be 0.706.

Regarding U7G A40C, the yeast fitness was 0.807.

Turning to C4G U13C G23U G48C G50A, the yeast fitness was no more than 0.5.

Turning to C5A A21G C31G G56C U59A C60G C62G A70C, the yeast fitness is no more than 0.5.

With C31U G44C A69C, the yeast fitness worked out at 0.585.

For the variant C4U G56C A65U, the yeast fitness was no more than 0.5.

As to U8A G56U G67A A70C, the yeast fitness is no more than 0.5.

A14U A40C A57C C60U: the yeast fitness was no more than 0.5.

As for C34G A65G, the yeast fitness is 0.765.

As to C22U C55A A65G C66U, the yeast fitness amounted to 0.585.

As for A37C C60A A70G, the yeast fitness was determined as 0.592.

C11U C30U C46A: the yeast fitness stood at 0.821.

As to U28G G48A C49G G50U, the yeast fitness stood at 0.611.

Regarding C4A U8C G58A, the yeast fitness is no more than 0.5.

For U3C G18A U32G A37G A43C G51A, the yeast fitness is no more than 0.5.

For the variant U13A U16C C34A, the yeast fitness was no more than 0.5.

For the variant G12A G18C C33U A69C, the yeast fitness worked out at 0.528.

A21C G38C G63C A70U: the yeast fitness is no more than 0.5.

Consider C24G C33U U59C, for which the yeast fitness was no more than 0.5.

Regarding A21U C27U A37U C60G, the yeast fitness was no more than 0.5.

As to A20G C34A U47A C61G, the yeast fitness was no more than 0.5.

For the variant C5A C24G C29G A40C, the yeast fitness was no more than 0.5.

For C11A C31G C33U C61G U64A, the yeast fitness was no more than 0.5.

As to A14U G23A C29G C46A C55G, the yeast fitness is 0.57.

With A20G C33A A36C U47A C66A, the yeast fitness is no more than 0.5.

A20C A36U: the yeast fitness amounted to 0.635.

As for C5U C31U C33U C34G A40C G63A, the yeast fitness was no more than 0.5.

For the variant U47C U53C A57C, the yeast fitness was no more than 0.5.

Regarding G6A C29A C62A, the yeast fitness was no more than 0.5.

Turning to G9C G52A, the yeast fitness stood at 0.564.

As for C5A U8A U16G A20U A36G A57G G68A, the yeast fitness is no more than 0.5.

For the variant C11U A37C U47C, the yeast fitness was found to be 0.706.

Take U7C A15G C61G C66U A69U: the yeast fitness is no more than 0.5.

Regarding C4U C27U U53G, the yeast fitness is no more than 0.5.

Regarding A21U G41A A42C U54G, the yeast fitness was no more than 0.5.

In the case of G23C C49G C62U, the yeast fitness was no more than 0.5.

For U26A C31U G68A, the yeast fitness amounted to 0.716.

For the variant A21C A45C C49U U64C, the yeast fitness is no more than 0.5.

Turning to U35C G48A C60A, the yeast fitness turned out to be 0.648.

As for C5U A20G U47C, the yeast fitness was no more than 0.5.

On to A45U U54C C66G G67C, for which the yeast fitness was no more than 0.5.

Turning to C22A C31G C46A C49U, the yeast fitness is no more than 0.5.

Turning to C30A U35A A42G A43C, the yeast fitness was no more than 0.5.

Turning to C46A C61U A70C, the yeast fitness came to 0.861.

Consider G10A A21G, for which the yeast fitness is 0.878.

In the case of G9C A65U, the yeast fitness was determined as 0.774.

Take C4U C5G U16C C24G A42U A43G: the yeast fitness was no more than 0.5.

Regarding C22U G38C G41C A65G, the yeast fitness was no more than 0.5.

In the case of C11U C27A C29A A37U A45U, the yeast fitness amounted to 0.54.

On to C4U C33A G41C C60U A65U A69U, for which the yeast fitness is no more than 0.5.

As to U2G A57C C62A A65C, the yeast fitness was no more than 0.5.

Consider C5A A20C C22A A36C C61U, for which the yeast fitness turned out to be 0.531.

Consider U26G U28A, for which the yeast fitness amounted to 0.62.

Take C4G C27U G58A: the yeast fitness came to 0.61.

A37U G50A: the yeast fitness stood at 0.804.

For the variant C5U C30U C34G G38C A65C, the yeast fitness was no more than 0.5.

In the case of G18U A36C G67C, the yeast fitness was no more than 0.5.

Regarding G44C C55G, the yeast fitness turned out to be 0.596.

In the case of G9C A20U U47C, the yeast fitness was no more than 0.5.

For G12A C24G A36G A65U, the yeast fitness is no more than 0.5.

With A36G A43G, the yeast fitness stood at 0.975.

As to U54C C66A, the yeast fitness worked out at 0.595.

Regarding G10A U26A C27U C29A G48A C62A, the yeast fitness was no more than 0.5.

On to A40C A45G, for which the yeast fitness was determined as 1.

In the case of U16C C29U G58A A69U, the yeast fitness stood at 0.577.

Consider G23A A45G A69C, for which the yeast fitness was 0.507.

As to C4A U16C C27G A42G U53A, the yeast fitness was no more than 0.5.

With G6C U26A, the yeast fitness was 0.641.

In the case of C22G C30G U59G, the yeast fitness is no more than 0.5.

On to U3G A20C A65U, for which the yeast fitness was determined as 0.589.

On to A42G U47C, for which the yeast fitness is 0.959.

With C4U U16G U47G, the yeast fitness was 0.602.

In the case of C5U A15C U32A U47C, the yeast fitness was no more than 0.5.

On to C5A A21U U32A G50A C60G, for which the yeast fitness is no more than 0.5.

Turning to G10C C29A A40U C55G, the yeast fitness is no more than 0.5.

For C30U G51A, the yeast fitness worked out at 0.7.

Turning to C27G G39C G52A, the yeast fitness was no more than 0.5.

Turning to U16G A43U G50C G67A, the yeast fitness was no more than 0.5.

Consider A15G U35G A45U, for which the yeast fitness was no more than 0.5.

C24U G48U: the yeast fitness was 0.783.

Consider C33U C49A, for which the yeast fitness worked out at 0.638.

Consider G10C G12C C46G C55U G67C, for which the yeast fitness was no more than 0.5.

Turning to A20G G38C, the yeast fitness came out at 0.789.

Take C4G U16C U19C U32A C46U G63C: the yeast fitness was no more than 0.5.

As for G9C C31U A65U, the yeast fitness is no more than 0.5.

As for C27U C29G A42G, the yeast fitness was no more than 0.5.

With U2A U16A U19A C46U, the yeast fitness was found to be 0.714.

U64A A65G G67U: the yeast fitness was 0.709.

On to G25C A43U C61G G67C, for which the yeast fitness was no more than 0.5.

Take U7A G23A C24U U35A C60A A69U: the yeast fitness was no more than 0.5.

On to A14C C24U A45U G51C, for which the yeast fitness was no more than 0.5.

As to A21U U59C, the yeast fitness worked out at 0.672.

With U7A C29A G50C, the yeast fitness is no more than 0.5.

As to C24A U59G C66U A70C, the yeast fitness was 0.529.

As to A15G C30G U64C, the yeast fitness is no more than 0.5.
